According to ChEMBL document CHEMBL1806497, “Design, synthesis and evaluation of N-benzoylindazole derivatives and analogues as inhibitors of human neutrophil elastase” (Bioorg Med Chem, 2011):
Activity calls are given as the source filed them. The rule behind the calls is not given here.

Tests used:
[1] = target: T1, Neutrophil elastase (Homo sapiens) (UniProt P08246); test: Inhibition of human neutrophil elastase using N-methylsuccinyl-Ala-Ala-Pro-Val-7-amino-4-methyl-coumarin as substrate at < 55 uM measured every 30 secs for 10 mins by fluorescence microplate reader
T1 sequence (whole entry): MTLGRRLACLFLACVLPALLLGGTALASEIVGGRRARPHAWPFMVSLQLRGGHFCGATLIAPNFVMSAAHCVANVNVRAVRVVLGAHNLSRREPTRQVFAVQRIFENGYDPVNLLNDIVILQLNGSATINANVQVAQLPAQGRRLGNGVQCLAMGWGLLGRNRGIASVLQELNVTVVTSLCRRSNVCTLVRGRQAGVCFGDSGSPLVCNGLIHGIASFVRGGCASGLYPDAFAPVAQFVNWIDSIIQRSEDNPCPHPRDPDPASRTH
Method in brief: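 20 mU/mL HNE in 200 mM Tris–HCl pH 7.5, 0.01% BSA, 0.05% Tween-20, 1% DMSO final, added to compound dilutions. Reaction started with 25 µM substrate, read every 30 s for 10 min at 25 °C (ex 355/em 460 nm). IC50 from % inhibition vs log concentration, at least six points; mean of ≥3 independent experiments.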

Neutrophil elastase = target: T2, Neutrophil elastase (Homo sapiens, UniProt P08246); test: Inhibition of human neutrophil elastase using N-methylsuccinyl-Ala-Ala-Pro-Val-7-amino-4-methyl-coumarin as substrate measured every 30 secs for 10 mins by fluorescence microplate reader
T2 sequence (P08246 whole entry): T1 sequence (whole entry)

[2] = Inhibition of human pancreatic chymotrypsin using Suc-Ala-Ala-Pro-Phe-7-amino-4-methylcoumarin as substrate by spectrophotometric analysis
Method in brief: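 30 nM chymotrypsin in 0.05 M Tris–HCl pH 8.0 with 100 µM substrate, 25 °C. Fluorescence read at ex 355/em 460 nm. IC50 from % inhibition vs log concentration, at least six points; mean of ≥3 experiments.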

Prothrombin = Prothrombin (Homo sapiens, UniProt P00734); test: Inhibition of human plasma thrombin benzoyl-Phe-Val-Arg-7-amino-4-methylcoumarin as substrate by spectrophotometric analysis
Method in brief: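 Fluorescence read at ex 355/em 460 nm. IC50 from % inhibition vs log concentration, at least six points; mean of ≥3 experiments.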

[3] = target: Urokinase-type plasminogen activator (Homo sapiens, UniProt P00749); test: Inhibition of human urine urokinase using benzyloxycarbonyl-Gly-Gly-Arg-7-amino-4-methylcoumarin as substrate by spectrophotometric analysis
Method in brief: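 30 U/mL urokinase in 0.1 M Tris–HCl pH 8.0 with 30 µM substrate, 25 °C. Fluorescence read at ex 355/em 460 nm. IC50 from % inhibition vs log concentration, at least six points; mean of ≥3 experiments.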

[4] = target: T1, Neutrophil elastase (Homo sapiens); test: Inhibition of human neutrophil elastase assessed as cleavage of substrate N-methylsuccinyl-Ala-Ala-Pro-Val-7-amino-4-methyl-coumarin at 600 nM measured upto 90 mins by fluorescence microplate reader
Method in brief: (§1)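 HNE incubated with compound at 600 nM; substrate cleavage followed fluorimetrically for the first 180 min and out to 10 h, with a vehicle control. More fluorogenic substrate added after the 10 h incubation to test residual enzyme activity.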

[5] = target: T1, Neutrophil elastase (Homo sapiens); test: Inhibition of human neutrophil elastase assessed as cleavage of substrate N-methylsuccinyl-Ala-Ala-Pro-Val-7-amino-4-methyl-coumarin at 600 nM after 5 hrs by fluorescence microplate reader; method in brief: as §1
[6] = target: T1, Neutrophil elastase (Homo sapiens); test: Inhibition of human neutrophil elastase assessed as cleavage of substrate N-methylsuccinyl-Ala-Ala-Pro-Val-7-amino-4-methyl-coumarin at 600 nM after 10 hrs by fluorescence microplate reader; method in brief: as §1
[7] = target: T1, Neutrophil elastase (Homo sapiens); test: Inhibition of human neutrophil elastase assessed as cleavage of substrate N-methylsuccinyl-Ala-Ala-Pro-Val-7-amino-4-methyl-coumarin at 600 nM measured upto 120 mins by fluorescence microplate reader
[8] = target: T1, Neutrophil elastase (Homo sapiens); test: Competitive inhibition of human neutrophil elastase assessed as hydrolysis of fluorogenic substrate N-methylsuccinyl-Ala-Ala-Pro-Val-7-amino-4-methyl-coumarin by Lineweaver-Burk plot analysis
Method in brief: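 HNE kinetics with inhibitor at 0 and 40 nM over varied substrate concentrations; double-reciprocal Lineweaver–Burk plot, representative of three independent experiments.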

[9] = Stability of the compound in aqueous buffer pH 7.3 assessed as hydrolysis of the compound after 10 hrs by spectrophotometric analysis; type: physicochemical; conditions: pH 7.3, 10 h
Method in brief: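 Compound at 20 µM in 0.05 M phosphate buffer pH 7.3, 25 °C. Absorbance spectra (230–330 nm) scanned repeatedly over time to follow spontaneous hydrolysis; scans representative of two independent experiments.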

SMILES: O=C(Nc1ccccc1)c1nn(Cc2ccc(Cl)cc2)c2ccccc12
- inhibition [1]: inactive

SMILES: CCOC(=O)c1nn(C(=O)c2cccc3ccccc23)c2ccccc12
- inhibition [1]: inactive

SMILES: CCCC(=O)n1nc(C(=O)OCC)c2ccccc21
- IC50 (Neutrophil elastase): 0.18 µM
- IC50 [2]: 0.43 µM
- IC50 (Prothrombin): 5.2 µM
- IC50 [3]: 14 µM
- inhibition [4]: Active
- inhibition [5]: inactive
- inhibition [6]: inactive

SMILES: CC(C)OC(=O)c1nn(C(=O)c2ccccc2)c2ccccc12
- IC50 (Neutrophil elastase): 0.24 µM
- IC50 [2]: 0.047 µM
- IC50 (Prothrombin): 7.8 µM
- IC50 [3]: 6.3 µM
- inhibition [7]: Active
- inhibition [5]: 50%
- inhibition [6]: inactive

SMILES: CCOC(=O)c1nn(C(=O)c2ccccc2Cl)c2ccccc12
- inhibition [1]: inactive

SMILES: COC(=O)c1nn(C(=O)c2ccccc2)c2ccccc12
- IC50 (Neutrophil elastase): 0.089 µM
- IC50 [2]: 0.081 µM
- IC50 (Prothrombin): 14 µM
- IC50 [3]: 1.2 µM
- inhibition [8]: Active
- Stability [9]: Unstable
- inhibition [7]: Active
- inhibition [5]: 50%
- inhibition [6]: inactive

SMILES: CCOC(=O)c1nn(C(=O)c2cc(OC)c(OC)c(OC)c2)c2ccccc12
- inhibition [1]: inactive

SMILES: CCOC(=O)c1nn(C(=O)Nc2ccc(Cl)cc2)c2ccccc12
- inhibition [1]: inactive

SMILES: CCOC(=O)c1nn(C(=O)c2cccc([N+](=O)[O-])c2)c2ccccc12
- inhibition [1]: inactive

SMILES: CCOC(=O)c1nn(C(=O)Nc2cccc(OC)c2)c2ccccc12
- inhibition [1]: inactive

SMILES: O=C(Nc1ccccc1)c1nn(C(=O)c2ccncc2)c2ccccc12
- inhibition [1]: inactive

SMILES: CCOC(=O)c1nn(C(=O)c2cccc(C(F)(F)F)c2)c2ccccc12
- inhibition [1]: inactive

SMILES: O=C(Nc1ccccc1)c1nn(S(=O)(=O)c2ccc(Cl)cc2)c2ccccc12
- inhibition [1]: inactive

SMILES: O=C(OCC(F)(F)F)c1nn(C(=O)c2ccccc2)c2ccccc12
- IC50 (Neutrophil elastase): 0.26 µM
- IC50 [2]: 0.0029 µM
- IC50 (Prothrombin): 6.7 µM
- IC50 [3]: 10 µM
- inhibition [7]: Active
- inhibition [5]: 50%
- inhibition [6]: inactive

SMILES: Cc1ccc(S(=O)(=O)n2nc(C(=O)Nc3ccccc3)c3ccccc32)cc1
- inhibition [1]: inactive

SMILES: CCOC(=O)c1nn(C(=O)c2ccc([N+](=O)[O-])cc2)c2ccccc12
- inhibition [1]: inactive

SMILES: COC(=O)c1nn(C(=O)c2ccsc2)c2ccccc12
- IC50 (Neutrophil elastase): 0.31 µM
- IC50 [2]: 0.26 µM
- IC50 [3]: 12 µM
- inhibition [7]: Active
- inhibition [5]: 50%
- inhibition [6]: inactive

SMILES: O=C(Nc1ccccc1)c1nn(C(=O)c2ccccc2Cl)c2ccccc12
- inhibition [1]: inactive

SMILES: O=C(O)c1nn(C(=O)c2ccccc2)c2ccccc12
- inhibition [1]: inactive

SMILES: O=C(Nc1ccccc1)c1nn(-c2ccc(Cl)cc2)c2ccccc12
- inhibition [1]: inactive

SMILES: COc1cccc(C(=O)n2nc(C)c3ccccc32)c1
- inhibition [1]: inactive

SMILES: COC(=O)c1nn(C(=O)c2cccc(C)c2)c2ccccc12
- IC50 (Neutrophil elastase): 0.13 µM
- IC50 [2]: 0.03 µM
- IC50 (Prothrombin): 5.1 µM
- IC50 [3]: 0.87 µM
- inhibition [8]: Active
- inhibition [7]: Active
- inhibition [6]: inactive

SMILES: CCOC(=O)c1nn(C(=O)c2ccncc2)c2ccccc12
- inhibition [1]: inactive

SMILES: CCOC(=O)c1nn(CC(=O)c2ccccc2)c2ccccc12
- inhibition [1]: inactive

SMILES: COC(=O)c1nn(C(=O)c2cccc(N)c2)c2ccccc12
- inhibition [1]: inactive

SMILES: O=C(Nc1ccccc1)c1nn(C(=O)c2ccc([N+](=O)[O-])cc2)c2ccccc12
- inhibition [1]: inactive

SMILES: CCOC(=O)c1nn(C(=O)C2CCCCC2)c2ccccc12
- inhibition [1]: inactive
